Test results as given in ChEMBL document CHEMBL4359883, “4(1H)-quinolone derivatives overcome acquired resistance to anti-microtubule agents by targeting the colchicine site of β-tubulin” (Eur J Med Chem, 2019).
Activity calls are given as the source filed them. No cut-off for these calls is given here.

Columns and labels:
[1] = tested on: CL1-0; assay: Cell cycle arrest in human CL1-0 cells assessed as increase in cell population at sub-G1 phase after 24 hrs by propidium iodide-staining based flow cytometry; type: functional
How it was run: (§1)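 Cells treated for 24 h, then trypsinized and fixed overnight in ice-cold 70% ethanol. Stained for 30 min with propidium iodide (10 µg/mL) plus RNase (20 µg/mL), and DNA content measured by flow cytometry. Mean ± SD.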

[2] = tested on: IGROV-1; assay: Antiproliferative activity against human IGROV1 cells assessed as reduction in cell viability after 72 hrs by MTS assay; type: functional, cell-based; conditions: IGROV-1, 72 h
How it was run: (§2)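 Cells plated at 2000/well, cultured overnight, then exposed to a range of compound concentrations for 72 h. MTS reagent added for 1–4 h at 37 °C and absorbance read at 490 nm. Cultured in RPMI 1640 or DMEM with 10% heat-inactivated FBS under 5% CO2. Data are the mean of three determinations.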

[3] = target: Tubulin (Sus scrofa) (UniProt P02554+P02550); assay: Inhibition of porcine tubulin at 5 uM in presence of GTP measured every minute for 1 hr by microplate reader analysis; type: protein assay
[4] = tested on: NCI-H1975; assay: Antitumour activity against human NCI-H1975 cells xenografted in Balb/c mouse assessed as reduction in tumour size at 4 mg/kg, ip administered 3 times per week and measured on day 25 (reference value: 1749 +/- 234.5 mm3); type: functional
[5] = tested on: OVCAR-3; assay: Antiproliferative activity against human OVCAR3 cells assessed as reduction in cell viability after 72 hrs by MTS assay; type: functional, cell-based; conditions: OVCAR-3, 72 h; how it was run: as §2
[6] = tested on: MOLT-4; assay: Antiproliferative activity against human MOLT4 cells assessed as reduction in cell viability after 72 hrs by MTS assay; type: functional, cell-based; conditions: MOLT-4, 72 h; how it was run: as §2
[7] = Cytotoxicity against human NHFB cells assessed as reduction in cell viability after 72 hrs by MTS assay; type: cell-based
How it was run: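 Cells plated at 2000 per well, cultured overnight, then exposed to a range of compound concentrations for 72 h. MTS reagent added, 1–4 h at 37 °C, absorbance read at 490 nm. Mean of three determinations.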

[8] = target: Tubulin alpha (Homo sapiens) (UniProt P0DPH7+P68366+Q71U36+P68363+Q9BQE3+Q6PEY2+A6NHL2+Q9NY65); assay: Induction of microtubule depolymerization in human NCI-H1975 cells assessed as increase in alpha tubulin soluble form by immunoblot analysis; type: cell-based
How it was run: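 Lysate spun at 16,000 rpm for 15 min at room temperature. Soluble (monomer) and particulate (polymer) fractions immunoblotted for α-tubulin.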

[9] = tested on: NCI-H1975; assay: Cell cycle arrest in human NCI-H1975 cells assessed as increase in cell population at sub-G1 phase after 24 hrs by propidium iodide-staining based flow cytometry; type: functional; how it was run: as §1
[10] = target: Tubulin (Homo sapiens) (UniProt P68371+Q9H4B7+P0DPH7+P68366+Q13509+Q71U36+P04350+Q3ZCM7+P07437+P68363+Q9BQE3+Q6PEY2+Q13885+Q9BVA1+Q9BUF5); assay: Binding affinity to tubulin (unknown origin) assessed as increase complex formation with compound by SPR analysis; type: protein-complex assay
How it was run: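 Biotin-tubulin (50 µg/mL) captured on a streptavidin chip to about 3,000 RU, with remaining sites blocked by biocytin and a free flow cell as reference. Compound injected at different concentrations in HBS-EP+ (pH 7.4) at 25 °C. KD obtained from steady-state fitting.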

[11] = tested on: NCI-H1975; assay: Induction of apoptosis in human NCI-H1975 cells assessed as caspase 8 activation at 40 to 80 nM after 24 hrs by immunoblotting analysis; type: functional, cell-based
[12] = tested on: NCI-H1975; assay: Induction of cell cycle arrest in human NCI-H1975 cells assessed as accumulation at mitotic phase after 24 hrs by high content imaging analysis; type: functional, cell-based
How it was run: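 Cells exposed for 24 h, stained for phospho-histone H3 (S10), and imaged by high-content imaging. Mitotic index taken as the fraction of p-HH3-positive cells. Mean ± SD.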

[13] = tested on: CL1-0; assay: Induction of apoptosis in human CL1-0 cells assessed as cleaved caspase 9 after 24 hrs by immunoblotting analysis; type: functional, cell-based
[14] = tested on: NCI-H1975; assay: Induction of apoptosis in human NCI-H1975 cells assessed as PARP cleavage at 25 to 50 nM after 24 hrs by immunoblotting analysis; type: functional, cell-based
[15] = tested on: NCI-H1975; assay: Induction of apoptosis in human NCI-H1975 cells assessed as increase in p-HH3 expression at 25 to 50 nM after 24 hrs by immunoblotting analysis; type: functional, cell-based
[16] = Toxicity in Balb/c mouse xenografted with human KBtax cells assessed as serum creatinine level at 8 mg/kg, ip administered 3 times per week and measured after 21 days (reference value: 0.22 +/- 0.02 mg/dl); type: organism-based; conditions: in vivo, 504 h
[17] = tested on: NCI-H1975; assay: Antitumour activity against human NCI-H1975 cells xenografted in Balb/c mouse assessed as tumour size at 8 mg/kg, ip administered three times per week and measured on day 21 (reference value: 2153 +/- 126.3 mm3); type: functional
How it was run: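 H1975 tumours grown in the right flank of 6-week-old BALB/c nude mice. DMSO vehicle or 4 or 8 mg/kg compound in DMSO given ip three times weekly. Tumour volume calculated as 0.5W²L before each dose and compared on day 21.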

[18] = species: Homo sapiens; assay: Induction of mitotic arrest in human KBtax cells assessed as increase in p-HH3 expression at 30 to 60 nM after 24 hrs by immunoblotting analysis; type: functional, cell-based
[19] = Toxicity in Balb/c mouse xenografted with human MDA-MB-231 cells assessed as effect on body mass at 4 to 8 mg/kg, ip administered 3 times per week for 35 days; type: organism-based; conditions: in vivo, 840 h
How it was run: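 MDA-MB-231 tumors established in right flank of 6-week-old BALB/c nude mice; once established, 4 or 8 mg/kg compound in DMSO, or DMSO vehicle, injected intraperitoneally three times weekly. Body mass measured before each injection.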

Chain of Tubulin (Sus scrofa) (P02550 whole entry, looked up): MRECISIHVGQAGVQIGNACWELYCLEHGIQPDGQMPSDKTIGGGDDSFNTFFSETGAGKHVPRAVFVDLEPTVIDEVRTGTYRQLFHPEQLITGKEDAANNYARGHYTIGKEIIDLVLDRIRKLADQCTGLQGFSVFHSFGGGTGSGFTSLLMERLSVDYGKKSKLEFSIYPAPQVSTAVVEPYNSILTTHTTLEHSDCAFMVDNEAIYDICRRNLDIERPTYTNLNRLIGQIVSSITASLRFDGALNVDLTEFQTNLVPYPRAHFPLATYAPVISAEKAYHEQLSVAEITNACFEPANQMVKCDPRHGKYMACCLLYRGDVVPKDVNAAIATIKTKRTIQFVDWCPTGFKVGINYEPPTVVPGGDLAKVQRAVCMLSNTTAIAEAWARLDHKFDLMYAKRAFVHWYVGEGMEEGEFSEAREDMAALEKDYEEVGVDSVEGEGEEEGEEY
Chain of Tubulin (Sus scrofa) (P02554 whole entry, looked up): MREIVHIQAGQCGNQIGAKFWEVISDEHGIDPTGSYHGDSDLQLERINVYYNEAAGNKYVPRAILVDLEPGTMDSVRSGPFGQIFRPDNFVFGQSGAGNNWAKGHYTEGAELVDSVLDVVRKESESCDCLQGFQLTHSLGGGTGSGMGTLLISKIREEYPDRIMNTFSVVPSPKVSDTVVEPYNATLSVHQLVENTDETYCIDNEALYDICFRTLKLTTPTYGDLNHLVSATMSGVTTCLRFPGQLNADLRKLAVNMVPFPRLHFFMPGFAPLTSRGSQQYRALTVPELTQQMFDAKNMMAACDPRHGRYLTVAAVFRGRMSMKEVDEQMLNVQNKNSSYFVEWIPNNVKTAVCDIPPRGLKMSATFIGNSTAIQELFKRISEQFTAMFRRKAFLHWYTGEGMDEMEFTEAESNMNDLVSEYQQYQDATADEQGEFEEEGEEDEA

Row | SMILES | Activity [1] | IC50 [2] [nM] | tubulin inhibition call (active/not active) [3] | Activity [4] [mm3] | IC50 [5] [nM] | IC50 [6] [nM] | IC50 [7] [nM] | Activity [8] | Activity [9] | Activity [10] | Activity [11] | Activity [12] | Activity [13] | Activity [14] | Activity [15] | Activity [16] [mg/dL] | Activity [17] [mm3] | Activity [18] | Activity [19]
1 | CCOC(=O)c1ccc2nc(-c3ccccc3)cc(O)c2c1 | Dose-dependent effect | 84 | Active | 871.3 | 28 | 38 | > 10000 | Active | Dose-dependent effect | Dose-dependent effect | inactive | Dose-dependent effect | Dose-dependent effect |  |  |  |  |  | 
2 | CCOC(=O)c1ccc2[nH]c(-c3cccc(F)c3)cc(=O)c2c1 |  |  |  |  |  |  |  |  |  |  |  |  |  | Active | Active | 0.26 | 972.5 | Active | Non-Toxic
